# Shown is part of a subset that was picked to be rich in hits.
# UCH37 DUB inh: inhibitors of human UCH37 deubiquitinase, primary screen, biochemical, Ub-AMC cleavage, fluorescence. purified proteasome/UCH37. inhibition, % (no concentration beside the values). 330,000 compounds, 0.33% hits. Ubiquitin carboxyl-terminal hydrolase isozyme L5 (Homo sapiens), Q9Y5K5;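 active = mean inhibition over replicate wells above about 20%, limit read from the data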;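 also: 0% = compound-free wells with enzyme and 100% = wells lacking proteasome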
# Target sequence (Q9Y5K5 whole entry, looked up): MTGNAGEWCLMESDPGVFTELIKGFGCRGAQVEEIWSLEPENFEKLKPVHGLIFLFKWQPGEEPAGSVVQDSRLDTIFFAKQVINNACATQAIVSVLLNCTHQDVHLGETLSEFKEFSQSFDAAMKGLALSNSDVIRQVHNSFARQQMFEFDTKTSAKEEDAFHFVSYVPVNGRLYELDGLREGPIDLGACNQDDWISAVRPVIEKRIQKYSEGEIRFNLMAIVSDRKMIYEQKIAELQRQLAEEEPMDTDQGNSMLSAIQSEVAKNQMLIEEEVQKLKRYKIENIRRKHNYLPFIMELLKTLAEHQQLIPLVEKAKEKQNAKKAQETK
#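 Reagent: Ub-AMC substrate; assay system: Proteasome-associated human UCH37 deubiquitinase; controls: no-proteasome and no-compound wells; read-out: % inhibition of Ub-AMC cleavage fluorescence; timing: 30 min preincubation with enzyme, 25 min cleavage at room temperature; signal: AMC fluorescence from Ub-AMC cleavage, excitation 355 nm, emission 460 nm; buffer or medium: Tris-HCl pH 7.4 plus ovalbumin, ATP-MgCl2, DTT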
# Fh CTSL1 inh: Fasciola hepatica cathepsin L1 inhibitors, primary screen, counter-screen for PFM18AAP inhibitor project, biochemical, QFRET, fluorogenic peptide substrate; recombinant F. hepatica cathepsin L1, Z-Leu-Arg-MCA fluorescence; inhibition, % at 5.96 µM; 300,000 compounds, 0.49% hits;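 active = inhibition above the mean of all tested compounds plus 3 SD, set per screening campaign, cut at about 17% in these data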;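 also: 0% = plate median of test compound wells and 100% = 1 µM Z-Phe-Ala-diazomethylketone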
# XBP1 UPR activ: activators of adaptive XBP1 UPR arm, primary screen, cell-based, CHO-XBP1 luciferase reporter, luminescence, uHTS. IRE1-XBP1 UPR activation; percent of tunicamycin response, DMSO as zero. activation, % at 20 µM. 330,000 compounds, 0.33% hits. AID 463104, 2010;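 active = versus positive control, 20 µM dose yields 30% or more activation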;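 also: 100% = tunicamycin at 10 µg/mL and 0% = DMSO only wells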
#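 incubation = overnight seeding at 37 °C, 6 h compound treatment at 37 °C | assay system = CHO-XBP1 cells stably carrying IRE1-XBP1-driven luciferase reporter | input = 1000 cells per well | detection = luciferase luminescence | dosing = single point, 20 µM final compound, 1% DMSO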
# CHOP inh: inhibitors of CHOP promoter induction, primary screen, cell-based, unfolded protein response, luciferase reporter. 220,000 compounds, 3.8% hits. inhibition, % at 10 µM. CHO-K1 CHOP-promoter luciferase, tunicamycin-induced, 15-18 h;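 active = compounds that reduced the stress-induced luciferase reporter signal by more than about 70% of percent inhibition, limit read from the data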;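 also: 0% = tunicamycin plus vehicle and 100% = wells without tunicamycin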
# UPR CHOP act: activators of apoptotic CHOP UPR arm, primary screen, cell-based, CHO-CHOP luciferase reporter, luminescence, uHTS; UPR activation; percent of tunicamycin response over DMSO baseline; activation, % at 10 µM; 330,000 compounds, 0.34% hits;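 active = at 10 µM dose, activation of 40% or more, normalized to positive control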;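 also: 100% = tunicamycin at 10 µg/mL and 0% = DMSO alone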
#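 Test system: CHO-CHOP cells, stable luciferase reporter of PERK-eIF2a-CHOP signalling | Quantity: 500 CHO-CHOP cells per well | Buffer or medium: F12 plus 10% serum | Compound dosing: 10 µM single point, 0.5% DMSO | Schedule: 6 h compound treatment, 37 °C | Signal: Luciferase luminescence | Control set: Tunicamycin high control, DMSO low control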
# Active calls of the source: *; x = no result shown.
SMILES,UCH37 DUB inh,Fh CTSL1 inh,XBP1 UPR activ,CHOP inh,UPR CHOP act
COc1ccc(/C=N/NC(=O)c2ccc(COc3ccccc3Cl)o2)c(OC)c1C,x,4,7,87*,12
O=C1Nc2ccccc2C1=NN1CCOCC1,5,x,x,x,x
COC(=O)/C(C#N)=C/c1c(Oc2cccc(C)c2C)nc2ccccn2c1=O,4,1,8,86*,-1
O=C(CNc1cccc(C(F)(F)F)c1)Nc1cccc(S(=O)(=O)N2CCCC2)c1,2,x,-2,x,1
CCN(Cc1ccccc1)c1ccc(C=NN2CCOCC2)cc1,3,x,x,x,x
COc1ccc(-n2ncc3c(N4CCN(c5cccc(C)c5C)CC4)ncnc32)cc1,3,4,0,x,2
O=C(Nc1ccc(Cl)cc1)Nc1cccc(C(=O)O)c1,-1,-2,-9,79*,-8
COc1ccccc1NC(CC(=O)c1ccccc1)C(=O)OCC(=O)c1ccc(C)cc1 (stereo unspecified),5,-1,-2,12,3
Cc1csc(NC(=O)CSc2nnc(-c3ccoc3C)o2)n1,4,-2,1,-41,-1
CC(=NN=C(N)N)c1ccc(Cl)c(Cl)c1,12,x,x,x,x
COc1ccc(-c2cc(-c3ccc(OC)cc3)c(C#N)c(SC)n2)cc1,-19,4,-2,-9,0
Cc1cc(/C=N/NC(N)=S)c(O)c(/C=N/NC(N)=S)c1,x,19*,-3,1,-1
CC(/C=C/c1ccccc1F)=NNC(=O)c1cccc(F)c1,5,x,x,x,x
CC(C)CC(COCc1cccc(Cl)c1)N1CCN(C(=O)c2ccc(C(F)(F)F)cc2)CCC1=O (stereo unspecified),4,3,-2,77*,0
CCCNC(=O)NS(=O)(=O)c1ccc(Cl)cc1,5,-1,-8,4,0
Cc1cccc(C)c1NC(=O)c1cccc2c1-c1ccccc1C2=O,0,-1,2,78*,2
CC(C)CC(=O)NC(=S)NNC(=O)c1ccc(NC(=O)C2CCCCC2)cc1,-54,-5,2,72*,1
Cc1oc(-c2ccc(Cl)cc2)nc1CN1CCC(C(=O)N2CCN(Cc3ccccc3)CC2)CC1,1,5,6,69,2
CC1(C)Cc2c(c(-c3ccco3)nc3sc4c(NCC5CCCO5)ncnc4c23)CO1 (stereo unspecified),-65,5,16,95*,1
CCOc1cc(/C=N/NC(=O)c2cc(C)[nH]n2)ccc1OC(=O)c1ccc([N+](=O)[O-])cc1,x,3,-1,79*,2
O=S(=O)(NCCc1ccccc1)c1ccc(S(=O)(=O)N2CCCCC2)cc1,3,-3,0,20,-1
CCOc1ccccc1Oc1cn[nH]c1-c1ccc(OCC(=O)NN)cc1O,1,-4,-3,x,-1
Cc1cc(C)nc(NN=Cc2ccccc2OCc2ccc([N+](=O)[O-])cc2)n1,5,x,x,x,x
Cn1ccc(C(=O)NN=Cc2ccncc2)n1,2,x,x,x,x
O=C1OC(c2ccccc2)=NC12CC2c1ccc(Cl)cc1 (stereo unspecified),5,21*,-4,-13,-1
SMILES,UCH37 DUB inh,Fh CTSL1 inh,XBP1 UPR activ,CHOP inh,UPR CHOP act
CCC1(C)Cc2ccccc2-c2nc3n(c(=O)c21)CCCCC3 (stereo unspecified),2,-2,-2,81*,1
CCOC(=O)NN=Cc1sccc1C,5,x,x,x,x
COc1ccc(OC)c(Nc2nc3nonc3nc2N2CCCC(C)C2)c1 (stereo unspecified),2,1,2,77*,0
Cc1ccc(-c2nnn3c2nc(Cl)c2ccccc23)cc1,x,x,x,56,x
CCc1ccc(Cn2nnc(C(=O)Nc3cccc(C)c3)c2N)cc1,5,3,-2,71*,1
FC(F)(F)c1nnc(-c2ccccc2)nc1Oc1ccc(Cl)cc1Cl,1,0,-4,-61,3
COCCNC(=S)NN=C(C)c1cccc(C(F)(F)F)c1,5,x,x,x,x
Cc1ccsc1/C=N/NC(=O)CSCc1ccc(Cl)cc1,x,6,-5,92*,-3
NC(=O)CCn1c(C(=O)c2ccc(Cl)cc2)c2ccccc2[n+]1[O-],28*,-1,-1,x,0
O=C(Sc1cccc2cccnc12)c1ccc(F)cc1,0,x,-3,91*,69*
CC1Oc2ccccc2C=C1C=NNC(=O)c1ccccc1 (stereo unspecified),-14,x,x,x,x
C[C@]12c3[nH]c4ccc(Cl)cc4c3CCN1C(=O)[C@@H](CC(=O)NCc1cccc(C(F)(F)F)c1)C[C@@H]2C(=O)N1CCOCC1,3,x,6,x,6
COc1cc(CO)cc(-c2cc(CO)cc(OC)c2OC)c1OC,26*,-2,-2,31,0
O=C(NNC(=O)c1cccs1)c1ccc(Cl)c([N+](=O)[O-])c1,21*,1,1,-24,0
Cc1cccc(NC(c2ccc(C)s2)c2ccc3ccc(C)nc3c2O)n1 (stereo unspecified),-1,5,2,24,93*
CCOC(=O)Cc1cnc(NC(=O)NC(C(=O)OCC)(c2ccccc2)C(F)(F)F)s1 (stereo unspecified),2,-3,5,85*,3
COc1cc(NS(=O)(=O)c2ccc(NC(=S)NC(=O)/C=C/c3ccc(OC)c(OC)c3)cc2)ncn1,-2,1,0,79*,2
O=C(Nc1ccccc1Cl)C1CC(=O)N(c2ccccc2)C1 (stereo unspecified),7,0,-2,9,0
CCOc1ccccc1NC(=O)Cn1nnc(C(=O)Nc2ccccc2Cl)c1N,4,x,-2,73*,4
O=c1c2ccccc2cnn1-c1nc2ccccc2[nH]1,-101,x,x,93*,x
CCOC(=O)c1ccc(-c2ccc(C=NNC(=O)c3cncc(Br)c3)o2)cc1,-33,x,x,x,x
FCCCOc1ccc(-c2nccc(-c3ccc(Cl)cc3)n2)cc1,5,2,3,78*,0
COc1ccc(-c2cnnn2-c2ccc(NC(=O)c3ccc(S(=O)(=O)N4CCCCC4)cc3)cc2)cc1OC,-4,0,19,78*,1
